In the RNAGym collection of RNA variant scans (doi:10.1126/science.aae0568) one finds yeast fitness data, which are given here for 167 variants.

To fix the notation:
B1: tRNA (parent)
chain: GUUCCGUUGGCGUAAUGGUAACGCGUCUCCCUCCUAAGGAGAAGACUGCGGGUUCGAGUCCCGUACGGAACG

Fewer inactive variants are shown than the library holds.

The variants in this data set derive from B1. Put plainly: yeast fitness relative to wild type (ratio to wild type); higher = fitter; tRNA-Arg(CCU), competitive growth, 37 C, YPD. In a few lines:
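The tRNA-Arg(CCU) gene variants were made by chemical synthesis with a 3% per-site mutation rate at 69 sites and inserted at the native genomic locus of Saccharomyces cerevisiae. After pooling, the strains were competed in YPD at 37°C for 24 hours in six parallel replicates. Gene amplicons from the start population and each end population were read by 100-nucleotide paired-end sequencing, and Darwinian fitness relative to wild type was taken from genotype frequency changes. Genotypes needed ≥ 100 starting reads, and estimates < 0.5 were set to 0.5.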
Take C24A G48C: the yeast fitness turned out to be 0.621.
Turning to U13A G23C C27G C61A C62U, the yeast fitness is at most 0.5.
Take C5U A14C C55A: the yeast fitness is at most 0.5.
The same measure for A14C C60G C66U G68A: at most 0.5.
In the case of U8C G17A G41C U64A A65C it was at most 0.5; in that of C5U U53G C62A, at most 0.5; in that of C5U C55U, 0.864.
In the case of U2C C61G A65U it was 0.547; in that of G9A C34U A69U, 0.549; in that of A42U C55U C66U, at most 0.5.
For the variant C4U G50A, the yeast fitness was 0.965.
The same measure for A37G C49A G56A: 0.607; for A20C A65C: 0.957; for G6C U13G G18A C55A: 0.514.
The same measure for C5A C34U C55A: at most 0.5; for U3A G12A A15G C24U A45U: at most 0.5.
The same measure for G9C C22G C62U C66A: at most 0.5; for C4U C55U A65G: 0.554.
A20U C55U A57C: the yeast fitness is at most 0.5.
On to G25A A36U, for which the yeast fitness is 0.564.
The same measure for G12C U28A: 1.04.
The same measure for U3C U26A C31U: 1.02; for A57U G58A A65U: 0.621; for G9A C22A C55U: 0.626.
In the case of C5U A14C A15U G17A U26C A42U A45C it was 0.508; in that of C11U C22G U47C U53G, at most 0.5.
Take U2C G6C C11G A15C G25C C27G C30G G38C: the yeast fitness is at most 0.5.
Turning to U8G G17A C24G G58C, the yeast fitness is at most 0.5.
For C22U C31G A43U C60A, the yeast fitness is at most 0.5.
In the case of A42C A45C U53A A65C A69U it was at most 0.5; in that of G10A U13A C29U C49G, at most 0.5; in that of C30U C60A, 0.593.
The same measure for U2C C5A C29G G48A A69U: at most 0.5.
The same measure for G12C G18C U54C: at most 0.5; for C22G C31G A57C A69C: at most 0.5; for U3C C29U C33A A40C: at most 0.5.
As for C11U G18A A37G, the yeast fitness was at most 0.5.
The same measure for U3C A36C A43C A69C: at most 0.5.
As to U8C U47C A69C, the yeast fitness came out at 0.714.
Turning to U2G C27U C46U G58A, the yeast fitness turned out to be 0.662.
As for A14U C24G U26G, the yeast fitness is at most 0.5.
The same measure for C4U C31G U47C G48C: at most 0.5; for C11G C34G G48A: at most 0.5; for G17U C24U: 0.84.
The same measure for C24U A40U G68U A70C: at most 0.5; for U2G G12C C49U C66U: at most 0.5.
In the case of A15U C62A, the yeast fitness worked out at 0.624.
In the case of C31A C46U it was 0.947; in that of C5U C11A A14C C33G, at most 0.5; in that of U3C C22G G52C G67C, at most 0.5.
The same measure for A45G U54C: 0.774; for A21U C27A G41C G44A C55U C62G: 0.648.
The same measure for U7C C31U A36U A43C C55G: 0.539; for C24U U26C U28C G52C C60G: at most 0.5.
As for G12A U19C C34G C66U A69U, the yeast fitness is 0.59.
In the case of C22A it was 1; in that of C29A A42U, 0.632; in that of U8C U13A C22A A42U, at most 0.5.
The same measure for C11U A40C U53A: 0.586; for G17A U32C A40G: 0.573; for C34G G48A A57G: 0.631.
In the case of C5A A20C C22A C24U C31U G67A it was at most 0.5; in that of C29U A45U A65C, 0.544.
Turning to C5U A37C C61U, the yeast fitness amounted to 0.627.
In the case of C31U G58C C61A A69U it was 0.505; in that of G17A C61G G68A, at most 0.5; in that of C33G A36G, 0.699.
In the case of U8C C22G C27U C49U U64C it was at most 0.5; in that of G23C C29U A36C C49G A70U, 0.53; in that of A21U U28A U35G G58A C62G, at most 0.5.
With G39C G56C A57G, the yeast fitness is at most 0.5.
The same measure for C5G U16A C27G A42C A65C: at most 0.5.
Take C11G A36C G41A C66U: the yeast fitness is at most 0.5.
The same measure for A15G C27A A36G A43G A65G: 0.571; for C24U C49G G52C: 0.503.
The same measure for C5G A42C A57C G68U: at most 0.5.
The same measure for G48C G56A: 0.905.
Take G23A A36C: the yeast fitness was determined as 0.586.
The same measure for U3C C4U A15G U26A U32A: 0.571; for U7A C33U A42C U64C A70G: at most 0.5; for U2A C27G: 0.764.
The same measure for G12A C33U G39C C66G: at most 0.5; for G18A C62U U64A: 0.517.
As for C4G U32C, the yeast fitness was determined as 0.944.
In the case of C30U A45U A57C it was 0.566; in that of G18C U53C C61U, at most 0.5; in that of C5U A14U C29U C46G, at most 0.5.
In the case of C27G G38C U64A it was at most 0.5; in that of G6A C34G C62U G68C, at most 0.5.
Consider U2A U13A U35G U64A A65C, for which the yeast fitness is at most 0.5.
The same measure for A14G U32G: 0.597.
The same measure for U7C C22U C31A G38A C46G G67C: at most 0.5; for A15G U28C U35A G38A C46G: 0.552.
For C4A C31G A40C, the yeast fitness is at most 0.5.
Turning to G6A G12A G23C C49G U53G A57G, the yeast fitness is at most 0.5.
In the case of U13C A15G A21G U47G A65C it was at most 0.5; in that of U7A G17A C24U C34A A40G C61U A69U, at most 0.5; in that of A14G G25A A36U G50A C62G, at most 0.5.
In the case of U8C C55U G63A it was 0.552; in that of A40G C61U, 0.741; in that of C5G U13A A65G, 0.603.
In the case of C11A A21U U54G A65C it was at most 0.5; in that of C31A C33U C55G, at most 0.5.
As for C30G C33U C49U G56A, the yeast fitness was at most 0.5.
The same measure for C30U G48A G67A: at most 0.5; for C5U U13C C61U: 0.673.
The same measure for A42G G51U A70C: at most 0.5.
In the case of U7C A36G A43U C62G it was 0.603.
In the case of C55A G58A, the yeast fitness came out at 0.55.
The same measure for A15C C29U A69C: at most 0.5.
In the case of C5A U7C U19A G38C A42G it was at most 0.5; in that of C11U C30A C55G A57C, at most 0.5.
The same measure for A14U G17A C22U C33G G67U: 0.613; for C4A C30G C31U C55A C61G G67A: at most 0.5.
Turning to C11U A37U G38A, the yeast fitness is at most 0.5.
The same measure for U7C G41A A42C G50C A70C: at most 0.5; for G12C C30U C33G U47G: at most 0.5; for U7C G9C A20G G41A: at most 0.5.
The same measure for G6C C33U C62U: at most 0.5; for C4A C5U G17A: at most 0.5; for G9A G12C C31A C33G A45G A70U: at most 0.5.
A14G C22U C29A: the yeast fitness is at most 0.5.
In the case of G6C G51C G68C it was 0.562.
The same measure for C24A C33G C34U G58C C62U: at most 0.5.
In the case of A21U G25A it was 0.757; in that of U7A G23A G68U, at most 0.5; in that of U19C C24G A37U U47A A65G C66U, at most 0.5.
As to G9C C30U A45G, the yeast fitness is at most 0.5.
The same measure for U32C A70U: 0.935; for A43G A69C: 0.935.
In the case of U8G A21U C62U it was at most 0.5.
The same measure for C5U G12C U32A U35A U54C: at most 0.5.
Consider U32C G58A, for which the yeast fitness is 0.798.
In the case of C5G C30U G67C it was 0.938; in that of U35C A45G, 0.773; in that of U28C G41C, 0.712.
In the case of A21G G23A C27U it was 0.75.
As to C24A C55A C62U A65C, the yeast fitness is 0.529.
Turning to U7C A40G A43C, the yeast fitness came out at 0.77.
The same measure for G9C U16C C30U U59A C60G: at most 0.5; for C27U G58C A70U: 0.876.
The same measure for C5G C49G: 0.84; for C24G C31A A42G A43U: at most 0.5; for C22G C29G C46U C66U: at most 0.5.
The same measure for A15C U16A: 0.628; for U35A A37G C49A: at most 0.5; for C22U A42G U54C C55G A70U: at most 0.5.
For the variant C5G A15U G50A A69U, the yeast fitness is at most 0.5.
In the case of C11G U13G A69C it was 0.531; in that of A15U U19A C24A C34U A40C, at most 0.5.
The same measure for A14G G39A G44C C61A G63C: at most 0.5.
For C55A C66U, the yeast fitness was determined as 0.694.
The same measure for G51A G52U C62A: at most 0.5.
The same measure for A15G C31G: 0.852.
The same measure for U8A G18A C34U A42C: at most 0.5; for A15C U19A C24G C34G C46U C61A A70U: 0.639; for U7A C29G A36C: 0.566.
For the variant G25C G48A G68A, the yeast fitness is 0.564.
In the case of C24U A36G G58C C66G G68A it was 0.569; in that of G23A C24G A37C, 0.506; in that of G44A A45U, 0.885.
In the case of U2A A42U G67C it was at most 0.5.
Turning to G9C G41C, the yeast fitness was determined as 0.575.
The same measure for C24A A45G C61U: at most 0.5.
In the case of C24G C29A C30U G50A C62U, the yeast fitness was at most 0.5.
Take U3G A42G C62G: the yeast fitness was at most 0.5.
A21G U26A C34U G50C C62U: the yeast fitness is at most 0.5.
